Yeast superoxide: reduction of superoxide in aged yeast, primary screen, HTS. S. cerevisiae aged cells, superoxide DHE fluorescence; hits give low values. superoxide response (% of plate mean), % at 10 µM. actives 0.18% (n = 330,000);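 active = superoxide response under a set limit, about three screen SD below normal, cut at about 65% in these data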;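 also: yeast aged for seven days with compound at 30 °C before DHE staining; 100% = average MFI of all compound-treated wells on the plate with controls excluded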
HIF act: HIF pathway transcriptional activators, primary screen, cell-based, U2OS HRE-luciferase, luminescence | U2OS HRE-luciferase reporter; normalized: DMSO 0%, desferrioxamine 100% | activation, % at 7.5 µM (by protocol) | actives 0.32% (n = 300,000);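 active = mean activation of at least 10% of the iron chelator positive control signal, with at least half of replicates also reaching 10%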
T cruzi inh: inhibitors of intracellular T. cruzi growth, primary screen, luminescence, NIH3T3 host cells. T. cruzi beta-gal in NIH3T3, 90 h. inhibition, % (no concentration beside the values). actives 1.4% (n = 300,000);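 active = mean inhibition across valid replicates above about 55%, limit read from the data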;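 also: signal also drops with host cell toxicity which is not excluded here; 0% = plate median of DMSO wells and 100% = zero luminescence signal; higher percent means less beta-gal luminescence so fewer parasites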
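Assay system: NIH/3T3 fibroblasts plus reporter T. cruzi. Amount: NIH/3T3 cells, 5,000 per well. Buffer or medium: DMEM, 2% fetal bovine serum. Doses: compound pinned at 50 nL/well, DMSO. Schedule: ≥90 h infection period, 3 h prior cell attachment. Signal: luminescent β-galactosidase signal after 60 min lysis. Read-out: parasite load inhibition, %.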
NRP1-CendR mod: modulators of CendR peptide binding to NRP-1, primary screen, biochemical, fluorescence polarization, uHTS | FAM-RPARPAR peptide binding to NRP-1 | inhibition, % at 25 µM | actives 0.85% (n = 360,000) | AID 602438, 2012;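 active = inhibition or corrected inhibition above about 18%, plus a signal ratio from 0.5 to 1.5, limit read from the data, passing the limit was not always enough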
Target sequence (O14786 whole entry, looked up): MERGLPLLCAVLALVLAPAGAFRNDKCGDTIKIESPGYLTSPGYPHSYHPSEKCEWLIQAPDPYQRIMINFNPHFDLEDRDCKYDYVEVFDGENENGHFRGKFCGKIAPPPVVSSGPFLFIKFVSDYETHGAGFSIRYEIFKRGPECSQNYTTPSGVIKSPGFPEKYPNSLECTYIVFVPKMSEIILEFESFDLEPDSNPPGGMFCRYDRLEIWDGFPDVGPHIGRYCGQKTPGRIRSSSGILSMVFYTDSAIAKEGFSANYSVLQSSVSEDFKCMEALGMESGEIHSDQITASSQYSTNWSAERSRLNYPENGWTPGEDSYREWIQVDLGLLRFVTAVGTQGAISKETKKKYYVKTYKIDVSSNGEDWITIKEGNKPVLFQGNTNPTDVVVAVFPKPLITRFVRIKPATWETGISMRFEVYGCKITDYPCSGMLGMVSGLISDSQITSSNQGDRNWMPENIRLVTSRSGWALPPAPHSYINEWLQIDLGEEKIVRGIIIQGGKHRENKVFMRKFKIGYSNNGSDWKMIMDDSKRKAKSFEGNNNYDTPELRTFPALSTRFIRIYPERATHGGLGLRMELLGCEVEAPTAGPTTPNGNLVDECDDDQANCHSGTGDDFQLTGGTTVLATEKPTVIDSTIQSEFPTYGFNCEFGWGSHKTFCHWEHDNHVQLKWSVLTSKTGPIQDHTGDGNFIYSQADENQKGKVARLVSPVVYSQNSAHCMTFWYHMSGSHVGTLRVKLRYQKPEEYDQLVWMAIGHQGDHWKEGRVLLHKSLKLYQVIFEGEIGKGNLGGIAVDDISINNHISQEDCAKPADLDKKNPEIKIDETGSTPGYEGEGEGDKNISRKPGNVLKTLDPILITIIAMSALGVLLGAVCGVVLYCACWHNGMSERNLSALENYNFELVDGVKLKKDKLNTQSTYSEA
V-ATPase pHluor: regulators of yeast V-ATPase proton pumping, primary screen, pHLuorin cytosolic pH fluorescence | response, % at 10 µM | S. cerevisiae | AID 504577, 2011 | actives 0.37% (n = 350,000); in the data active = response mostly above about 7.3%, no sharp cut-off; inactive = mostly below about 5.4%; also: actives read high
AI-2 QS mod: Vibrio harveyi AI-2 quorum sensing modulators, primary screen, JMH597 strain, luminescence/OD600 ratio. Vibrio harveyi JMH597 AI-2 luminescence/OD600 ratio, 9 h; hits give low values; strain lacks LuxN and CqsS sensors; 0 = neutral-control median. activity change, % at 7.5 µM. actives 0.4% (n = 300,000); in the data active = activity change below about -75%, passing the limit was not always enough;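 also: luminescence divided by OD600 gain over 9 h not by final OD600 alone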
* marks the source's active call; other numbers are inactive results; i = inactive; . = no result given. In the library only some 3% were active in any assay of this set; here they are far more common.

SMILES	Yeast superoxide	HIF act	T cruzi inh	NRP1-CendR mod	V-ATPase pHluor	AI-2 QS mod
O=C(Cc1cccc2ccccc12)NNC(=O)c1ccc(Br)o1	103.0	1.9	-16.2	0.9	-0.3	-3.8
Cc1cccc(NC(=O)CNC(=O)COC(=O)c2ccc(C(C)(C)C)cc2)c1C	103.7	.	.	3.9	4.0	.
O=C(NCCc1ccccc1)C(=O)NCC(c1ccco1)N1CCOCC1 (stereo unspecified)	101.0	0.1	-2.8	-1.3	1.8	10.5
O=C(Nc1ccncc1)c1cccc(S(=O)(=O)N2CCN(c3ccc(F)cc3)CC2)c1	75.7	0.4	57.9*	2.2	-0.9	15.5
CN1CCN(CC(=O)Nc2ccccc2Oc2ccccc2)CC1	103.1	-0.1	2.3	2.5	-0.6	17.8
COc1cc(OC)cc(-c2c(-c3cccs3)c3cc(-c4cnc(OC)nc4)ccc3n2C)c1	68.0	.	.	0.5	1.3	.
CCCCn1nc2cc(C(=O)NCc3ccc4c(c3)OCO4)ccc2c1OCC	.	-1.7	11.4	8.4	14.4	14.9
COC(C/C=C\[C@H](O)COCc1ccccc1)OC	.	0.0	0.0	25.4*	-2.5	7.0
CC(C)C(=O)N(c1cc2sc(=O)oc2c2ccccc12)S(=O)(=O)c1cccs1	102.8	.	.	-2.7	1.8	15.8
CCOC(=O)c1c(C)c(C(=O)Nc2cc(OC)ccc2OC)c(C)n1CC	86.8	1.6	8.2	9.2	14.9*	18.8
CC(C)OCCCNC(=O)c1ccc2c(c1)ncn2C1CCCC1	102.0	0.2	-11.3	1.9	-3.4	-3.1
NC(=O)c1oc2ccccc2c1NC(=O)c1ccc(F)cc1	99.6	0.6	-12.1	12.1	2.6	9.8
CCOc1ccc(CN2CCCC(N3CCN(c4ccc(OC)cc4)CC3)C2)cc1 (stereo unspecified)	93.6	1.0	58.6*	-8.5	2.0	11.5
Cn1c(SCC(=O)NC2CCCCC2)nnc1-c1cccnc1	117.3	-0.4	3.4	14.9	-1.5	1.1
Cc1nnc(SCc2ccc(Cl)cc2)nc1/C=C/N(C)C	109.0	0.1	61.0*	-1.3	-3.0	14.5
O=C(Nc1ccccc1N1CCCCC1)C1CC(=O)N(c2ccccc2F)C1 (stereo unspecified)	120.9	.	.	5.1	0.4	.
O=C(NC1CC1)C1CCN(C2CCN(C(=O)Cc3ccc(F)cc3)CC2)CC1	109.8	0.1	-10.5	0.0	-2.2	3.5
CC(C)CCNC(=O)CNC(=S)N(Cc1ccccc1)Cc1cccnc1	121.4	-0.7	61.0*	-4.7	2.7	9.6
CSCCC(NC(=O)c1ccco1)C(=O)OC(C)C(=O)NC(=O)NC1CCCCC1 (stereo unspecified)	89.7	-0.2	-3.8	3.2	-1.9	38.2
O=C1CSC(c2cn(-c3ccccc3)nc2-c2ccccc2)N1Cc1ccco1 (stereo unspecified)	76.7	-0.6	30.7	-1.0	-0.1	15.3
CCc1ccc(NC(=O)C2CCCN(S(=O)(=O)c3ccc4[nH]c(=O)ccc4c3)C2)cc1 (stereo unspecified)	127.1	-2.2	8.4	0.8	-1.1	21.5
Cc1cccc(N2CCN(C(c3ccncc3)c3nnnn3C(C)(C)C)CC2)c1C (stereo unspecified)	102.3	-1.0	64.3*	3.4	0.5	2.4
Cc1nnc(SCC(=O)Nc2ccccc2N2CCOCC2)s1	92.9	-1.2	-2.0	0.1	-2.0	5.6
Cc1ccc(CN2CCN(Cc3cccc(-n4cccn4)c3)CC2CCO)cc1 (stereo unspecified)	103.3	0.3	10.4	-3.9	-3.3	23.8
S=C(Nc1ccc2cn[nH]c2c1)Nc1ccc(Cl)cc1Cl	106.3	4.2	27.3	-3.1	-1.0	1.5
SMILES	Yeast superoxide	HIF act	T cruzi inh	NRP1-CendR mod	V-ATPase pHluor	AI-2 QS mod
C[C@@]12C(=O)N(CC3CC3)CC(=O)N1[C@H](/C=C/c1ccccc1)[C@@H]1C(=O)N(c3ccccc3)C(=O)[C@@H]12	94.8	0.8	-13.8	27.9*	1.3	3.2
Cc1ccc(CCNC(=O)CN2C(=O)COc3ccccc32)cc1	92.4	.	67.0*	8.8	1.4	22.6
CC(C)(C)c1cc[n+](C2=C([O-])c3ccccc3C(=O)/C2=N\S(=O)(=O)c2cccs2)cc1	128.6	-3.6	15.3	30.7*	0.3	6.7
O=C(CSc1nnc(COc2ccc(Cl)cc2)o1)N1c2ccccc2CCc2ccccc21	102.9	-0.2	66.2*	-0.9	0.1	13.5
CCCCCNc1nc(-c2ccccc2)nc(-n2ccnc2)n1	107.8	-1.0	61.9*	-5.9	-2.6	-0.9
CC(C)CC(=O)O/N=C1\C(=O)N(Cc2ccc(Cl)cc2)c2ccc([N+](=O)[O-])cc21	104.4	-1.5	58.0*	.	.	40.3
Fc1ccc(-c2nnc(-c3ccc(F)cc3)o2)cc1	98.0	3.1	-7.2	-5.7	-4.1	23.2
COC(=O)Nc1ccc(S(=O)(=O)N2CCC(C(=O)N3CCC(C)CC3)CC2)cc1	91.0	-0.6	6.5	4.2	-1.4	18.5
COc1ccc(/C=C/C(=O)Nc2cccc(F)c2)cc1S(=O)(=O)N1CCOCC1	71.6	1.3	14.1	23.2*	0.7	28.6
CCSc1nnc(-c2c[nH]c3ccccc23)o1	97.2	3.4	-1.5	-60.8	-3.5	9.5
Cc1ccc(C(=O)Nc2nnc(-c3ccco3)o2)cc1	111.3	-0.5	-15.9	1.6	-0.5	5.1
CCN(CC)CCCn1c(C)cc2c(c1=O)C(c1cc(OC)c(OC)cc1OC)C(C#N)=C(N)O2 (stereo unspecified)	102.8	-0.2	-7.8	4.3	5.1	14.7
O=[N+]([O-])c1cccc(/C=N/n2c(-c3cccnc3)n[nH]c2=S)c1	132.2	0.2	-9.4	3.2	3.2	5.0
COc1ccc(CNCCc2ccc(Cl)cc2)cc1OCc1ccccc1	89.0	-0.5	70.1*	11.7	1.4	24.6
Cc1ccc(C)c2[nH]c(=O)c(CN(Cc3ccco3)C(=O)Nc3ccccc3)cc12	95.2	-0.4	17.4	-6.0	-0.8	11.7
CN1N=C(/C=C/c2ccccc2)CCC1=O	92.1	0.9	-8.5	8.7	0.1	11.5
COc1ccc(CN2CCN(C(=O)C3CCC(CNS(=O)(=O)c4ccc(C)cc4)CC3)CC2)c(OC)c1OC (stereo unspecified)	93.2	-0.2	56.6*	-3.8	-12.0	19.5
CC(C)(C)n1nnnc1C(c1cccs1)N(Cc1cccnc1)Cc1ccccc1Cl (stereo unspecified)	101.2	-0.6	70.6*	17.6	-4.1	37.5
CCCN1CCN(C(=O)c2ccc(CS(=O)c3ccc(F)cc3)o2)CC1 (stereo unspecified)	98.5	-0.6	12.1	18.5	9.6	36.3
CCOC(=O)C(C)Sc1nc2ccccc2c(=O)n1CC (stereo unspecified)	87.7	.	.	41.5*	-1.4	.
Cc1ccc(/C=N\Nc2nc3ccc(Cl)cc3[nH]2)o1	84.6	12.6*	21.4	-3.7	1.8	13.0
